Experimental data reported in ChEMBL document CHEMBL1138348, “A p-[18F]fluoroethoxyphenyl bicyclic nucleoside analogue as a potential positron emission tomography imaging agent for varicella-zoster virus thymidine kinase gene expression” (J Med Chem, 2007).
One block for each molecule: values may come before it.

Tests used:
[1] = Inhibition of Varicella zoster virus thymidine kinase; design: species or system Human alphaherpesvirus 3
Outline: (§1)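 Purified recombinant VZV TK (7.75 ng), HSV-1 TK (226 ng) or human cytosolic TK-1 (455 ng) in 50 mM Tris-HCl pH 8.0, 2.5 mM MgCl2, 10 mM DTT, 2.5 mM ATP, 1 mg/mL BSA, 10 mM NaF, with 1 µM final [CH3-3H]dThd substrate. Incubated 30 min at 37 °C with varied compound concentrations; the reaction was linear over this time. Product bound on DE-81 filters, washed, and counted by liquid scintillation. Result reported as IC50.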

[2] = biological target: T1, Thymidine kinase, cytosolic (Homo sapiens, UniProt P04183); assay: Inhibition of human cytosolic thymidine kinase 1; outline: as §1
T1 sequence (P04183 whole entry): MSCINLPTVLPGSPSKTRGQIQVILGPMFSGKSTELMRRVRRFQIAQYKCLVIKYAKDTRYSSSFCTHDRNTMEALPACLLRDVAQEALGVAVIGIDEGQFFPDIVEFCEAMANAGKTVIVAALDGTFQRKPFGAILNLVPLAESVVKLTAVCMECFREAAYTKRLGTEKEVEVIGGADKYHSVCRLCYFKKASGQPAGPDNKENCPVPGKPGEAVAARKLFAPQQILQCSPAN

[3] = Inhibition of HSV1 thymidine kinase; design: species or system Human alphaherpesvirus 1; outline: as §1
Mus musculus [4] = species on record: Mus musculus; assay: Biodistribution in NMRI mouse carcass assessed as radioactivity after 60 mins; assay type: ADME, organism-based; details: in vivo, 1 h
Outline: (§2)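 Male NMRI mice (37–43 g) given 0.1 mL HPLC-purified tracer (diluted in water for injection, EtOH <5%; 37 MBq/mL for 11C tracer, 3.7 MBq/mL for 18F tracer) via tail vein under ketamine/xylazine ip anaesthesia. Decapitation at 2 or 60 min, n=3 per time point. Organs dissected, weighed, gamma counted. Results given as %ID (cpm organ/total cpm recovered) or SUV. Blood mass taken as 7% of body mass. Mean ± SD.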

Lung [5] = assay: Biodistribution in NMRI mouse lungs assessed as radioactivity after 2 mins; assay type: ADME, organism-based; details: in vivo; outline: as §2
Mus musculus [6] = species on record: Mus musculus; assay: Biodistribution in NMRI mouse spleen + pancreas assessed as radioactivity after 60 mins; assay type: ADME, organism-based; details: in vivo, 1 h; outline: as §2
Liver [7] = assay: Biodistribution in NMRI mouse liver assessed as radioactivity after 2 mins; assay type: ADME, organism-based; details: in vivo; outline: as §2
Brain [8] = assay: Biodistribution in NMRI mouse brain assessed as radioactivity after 2 mins; assay type: ADME, organism-based; details: in vivo; outline: as §2
Stomach [9] = assay: Biodistribution in NMRI mouse stomach assessed as radioactivity after 60 mins; assay type: ADME, organism-based; details: in vivo, 1 h; outline: as §2
[10] = Partition coefficient, log P in 1-octanol and phosphate buffer at pH 7.4; assay type: physicochemical; details: 1-octanol/phosphate buffer
Outline: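 HPLC-isolated tracer (about 550 kBq 11C or 185 kBq 18F) partitioned between 1-octanol and 0.025 M phosphate buffer pH 7.4 (2 mL each). Vortexed 2 min at room temperature, centrifuged 1837 g for 5 min. Aliquots of both phases weighed and gamma counted. P calculated as the cpm/mL ratio after density correction; n=6.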

Mus musculus [11] = species on record: Mus musculus; assay: Biodistribution in NMRI mouse urine assessed as radioactivity after 60 mins; assay type: ADME, organism-based; details: in vivo, 1 h; outline: as §2
Brain [12] = assay: Biodistribution in NMRI mouse brain assessed as radioactivity after 60 mins; assay type: ADME, organism-based; details: in vivo, 1 h; outline: as §2
Heart [13] = assay: Biodistribution in NMRI mouse heart assessed as radioactivity after 2 mins; assay type: ADME, organism-based; details: in vivo; outline: as §2
Kidney [14] = assay: Biodistribution in NMRI mouse kidney assessed as radioactivity after 2 mins; assay type: ADME, organism-based; details: in vivo; outline: as §2
Lung [15] = assay: Biodistribution in NMRI mouse lungs assessed as radioactivity after 60 mins; assay type: ADME, organism-based; details: in vivo, 1 h; outline: as §2
Intestine [16] = assay: Biodistribution in NMRI mouse intestine assessed as radioactivity after 60 mins; assay type: ADME, organism-based; details: in vivo, 1 h; outline: as §2
Heart [17] = assay: Biodistribution in NMRI mouse heart assessed as radioactivity after 60 mins; assay type: ADME, organism-based; details: in vivo, 1 h; outline: as §2
Liver [18] = assay: Biodistribution in NMRI mouse liver assessed as radioactivity after 60 mins; assay type: ADME, organism-based; details: in vivo, 1 h; outline: as §2
Intestine [19] = assay: Biodistribution in NMRI mouse intestine assessed as radioactivity after 2 mins; assay type: ADME, organism-based; details: in vivo; outline: as §2
Blood [20] = assay: Biodistribution in NMRI mouse blood assessed as radioactivity after 2 mins; assay type: ADME, organism-based; details: in vivo; outline: as §2
Kidney [21] = assay: Biodistribution in NMRI mouse kidney assessed as radioactivity after 60 mins; assay type: ADME, organism-based; details: in vivo, 1 h; outline: as §2
Mus musculus [22] = species on record: Mus musculus; assay: Biodistribution in NMRI mouse urine assessed as radioactivity after 2 mins; assay type: ADME, organism-based; details: in vivo; outline: as §2
Blood [23] = assay: Biodistribution in NMRI mouse blood assessed as radioactivity after 60 mins; assay type: ADME, organism-based; details: in vivo, 1 h; outline: as §2
Stomach [24] = assay: Biodistribution in NMRI mouse stomach assessed as radioactivity after 2 mins; assay type: ADME, organism-based; details: in vivo; outline: as §2
[25] = Drug uptake in LV-VZVTK-IP transduced 293T cells assessed as radioactivity at 1.1 MBq after 0.5 hrs; assay type: ADME, cell-based; details: human, hek-293t
Outline: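 293T cells stably transduced with lentivirus carrying VZV-tk-IRES-pac (kept in 1 µg/mL puromycin), alongside untransduced control 293T cells. Plated in triplicate at 200 000 cells/well. After 24 h, fresh medium with HPLC-purified tracer added: 1.1 MBq (11C tracer, 0.5 h) or 185 kBq (18F tracer, 3 h), 37 °C. Cells washed with ice-cold PBS and lysed. Gamma counting. Uptake given as % of total radioactivity per mg protein (Bio-Rad assay).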

Mus musculus [26] = species on record: Mus musculus; assay: Biodistribution in NMRI mouse spleen + pancreas assessed as radioactivity after 2 mins; assay type: ADME, organism-based; details: in vivo; outline: as §2
Mus musculus [27] = species on record: Mus musculus; assay: Biodistribution in NMRI mouse carcass assessed as radioactivity after 2 mins; assay type: ADME, organism-based; details: in vivo; outline: as §2

IC50 [1]: > 500 µM
IC50 [2]: > 500 µM
IC50 [3]: > 500 µM
Structure (SMILES): O=c1nc2oc(-c3cccc(OCCCCCCF)c3)cc2cn1[C@H]1C[C@H](O)[C@@H](CO)O1

Drug uptake (Mus musculus [4]): 5.8 %ID
Drug uptake (Lung [5]): 1.2 %ID
Drug uptake (Mus musculus [6]): 0.4 %ID
Drug uptake (Liver [7]): 20.3 %ID
Drug uptake (Brain [8]): 0 %ID
Drug uptake (Stomach [9]): 1 %ID
logD [10]: 1.3
Drug uptake (Mus musculus [11]): 34.3 %ID
Drug uptake (Brain [12]): 0 %ID
Drug uptake (Heart [13]): 0.5 %ID
Drug uptake (Kidney [14]): 22.9 %ID
Drug uptake (Lung [15]): 0.1 %ID
Drug uptake (Intestine [16]): 46.7 %ID
Drug uptake (Heart [17]): 0 %ID
Drug uptake (Liver [18]): 9.9 %ID
Drug uptake (Intestine [19]): 16.8 %ID
Drug uptake (Blood [20]): 7.1 %ID
Drug uptake (Kidney [21]): 1.4 %ID
Drug uptake (Mus musculus [22]): 1.4 %ID
Drug uptake (Blood [23]): 0.6 %ID
Drug uptake (Stomach [24]): 1.2 %ID
Drug uptake [25]: 28.8 %ID
Drug uptake (Mus musculus [26]): 1.5 %ID
Drug uptake (Mus musculus [27]): 29.5 %ID
Structure (SMILES): [11CH3]Oc1ccc(-c2cc3cn([C@H]4C[C@H](O)[C@@H](CO)O4)c(=O)nc3o2)cc1
